Data on three compounds can be found in paper PMC7610887 (Journal of psychopharmacology (Oxford, England), 2019).

A word on the EC50: it is the concentration needed to bring the measured effect to its halfway point. Usually Cmax stands for the peak of the concentration-time curve. As usually defined, the NOAEL is the highest tested level that showed no adverse finding.

For data set [1], the system named is dog. As to the kind of experiment: 7-day dose-range finding study, dog. In kind it is in vivo. Conditions: doses of up to 1,000 mg/kg.
The test system of data set [2] is Male Wistar rats. As to the kind of experiment: Passive avoidance, scopolamine-induced deficit. The class given is in vivo, rat.
A further data set deals with Human GluK2 receptors. As to the kind of experiment: Ca2+ flux assay or whole-cell patch clamp, GluK2. In kind it is cell-based. Conditions: Ca2+ flux assay or whole-cell patch clamp (data not shown). In a few lines:
(§1)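 Kainate receptors in HEK cells: hGluK1 (Q-unedited) by lipofectamine transient transfection, hGluK2 stably expressed. Cells were seeded 24 h before assay. In the Ca2+ flux format, cells were loaded with Fluo-4AM (2 μM final) for 60 min in the dark, washed, then given test compound (1:3 serial dilution) plus glutamate (100 μM final), with FLIPR fluorescence read-out.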

The next data set deals with hGluA4i AMPAR (Homo sapiens, UniProt P48058). As to the kind of experiment: Intracellular Ca2+ influx assay. The class given is cell-based. In short, it runs like this: (§2)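 AMPA receptor flip isoforms expressed in HEK-293 cells: hGluA1i, hGluA3i, hGluA4i and rat GluA2i by lipofectamine transient transfection, and hGluA2i stably. All were Q-unedited in TM2. Cells were seeded on poly-D-lysine 2 days before assay and loaded with Fluo-4AM (2 μM final) for 60 min in the dark in HEPES buffer, pH 7.3. Test compound (1:3 serial dilution) was added with glutamate (100 μM final), and FLIPR fluorescence was read. Maximum response was scaled to LY404187 run on each plate.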

Data set [3] concerns the target Homomeric human GluA1 flip isoform (hGluA1i) (Homo sapiens, UniProt P42261). As to the kind of experiment: Intracellular Ca2+ influx assay. The class given is cell-based. Conditions: relative to positive control LY404187. In short, it runs like this: as §2
Data set [4] concerns male Lister Hooded rats. As to the kind of experiment: Maximal electroshock threshold.
Data set [5] is described as follows: Maximal electroshock threshold. Conditions: male, Lister Hooded, rat, brain, oral, 30 mg/kg. In general terms: The maximal electroshock test induces tonic seizures with an electrical stimulus.
Another data set addresses hGluA2i AMPAR (Homo sapiens, UniProt P42262). As to the kind of experiment: Intracellular Ca2+ influx assay. In kind it is cell-based. In short, it runs like this:
as §2

A further data set addresses rat GluA2i AMPAR (Rattus norvegicus, UniProt P19491). As to the kind of experiment: Intracellular Ca2+ influx assay. In kind it is cell-based. In short, it runs like this:
as §2

For the next data set, the system named is anaesthetised rats. As to the kind of experiment: In vivo electrophysiology, dentate gyrus population spike. The note with it: 10 mg/kg i.v.; vehicle 70%. The arrangement: species or system rat.
Test in data set [6]: as above
The arrangement: species or system rat. Conditions: male, Lister hooded, rat, brain, iv.

The subject of data set [7] is rat. As to the kind of experiment: 7-day dose-range finding study, rat. The class given is in vivo. Conditions: doses of up to 1,600 mg/kg, 7-day.
A short description of data set [8]: 7-day dose-range finding study, rat. The class given is in vivo. Conditions: rat, plasma, po, 1600 mg/kg.
For a further data set, the target named is hGluA3i AMPAR (Homo sapiens, UniProt P42263). As to the kind of experiment: Intracellular Ca2+ influx assay. The class given is cell-based. In short, it runs like this:
as §2

Data set [9] deals with rats. As to the kind of experiment: Novel object recognition. The note with it: p.o.
Another data set in a line: Novel object recognition. The note with it: rat, in vivo, 0.1 mg/kg, 0.1 mg/kg p.o. sub-chronic.
For data set [10], the system named is Heteromeric hGluN1A/GluN2B NMDARs. As to the kind of experiment: Ca2+ flux assay or whole-cell patch clamp, NMDAR. In kind it is cell-based, human. Conditions: Ca2+ flux assay or whole-cell patch clamp (data not shown). In short, it runs like this: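 HEK-293 cells were transduced with hGluN1A and hGluN2B BacMam vectors in the presence of 500 μM ketamine, then plated on poly-D-lysine, still with 500 μM ketamine, for 24 h. In the Ca2+ flux format, cells were loaded with Fluo-4AM (2 μM final) for 60 min, washed, then given test compound (1:3 serial dilution) plus glutamate (100 μM final), with FLIPR fluorescence read-out.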
(Calcium assays in cells follow changes in intracellular calcium, usually with a dye or a luminescent sensor.)

Data set [11] concerns Homomeric hGluK1 kainate receptors. As to the kind of experiment: Ca2+ flux assay or whole-cell patch clamp, GluK1. The class given is cell-based, human. Conditions: Ca2+ flux assay or whole-cell patch clamp (data not shown). In a few lines: as §1
Data set [12] deals with dog. As to the kind of experiment: 4-week GLP safety assessment study, dog. The class given is in vivo.
Data set [13] has as its system rat. As to the kind of experiment: 4-week GLP safety assessment study, rat. The class given is in vivo.
A short description of data set [14]: 4-week GLP safety assessment study, rat. In kind it is in vivo. Conditions: rat, plasma, po, 800 mg/kg.
A further data set can be described thus: Solubility. In kind it is physicochemical.
Another data set deals with hGluA2 AMPARs (Homo sapiens, UniProt P42262). As to the kind of experiment: Recombinant receptor whole-cell electrophysiology. In kind it is cell-based. Conditions: 1 mM glutamate. In a few lines: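 HEK cells stably expressing hGluA2 were plated on poly-D-lysine coverslips and used 1-2 days later. Perforated-patch whole-cell recording at -60 mV used 2-5 MΩ pipettes, NaCl/HEPES external solution (pH 7.35) and CsCl/EGTA internal solution (pH 7.3). Glutamate (1 mM) was applied by fast perfusion for 2 s every 30 s, with or without test compound. Responses were related to the current from 1 mM glutamate alone.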

Data set [15] concerns native neuronal AMPARs in rat cultured hippocampal neurons. As to the kind of experiment: Native receptor electrophysiology in cultured hippocampal neurons. In kind it is cell-based. In a few lines: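 Hippocampi from embryonic rats were trypsinised (0.05%, 30 min, 37 °C), dissociated and grown in Neurobasal/B27 for 5-13 days. Whole-cell voltage clamp was held at -70 mV, with AMPA (30 μM) applied for 2 s every 30 s by fast perfusion, with test compound at 1 nM-10 μM. Charge transfer, desensitisation and deactivation were compared with AMPA alone by paired t-test.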

The test system of another data set is pregnane X receptor. As to the kind of experiment: Pregnane X receptor activation. The note with it: linked to a potential for drug-drug interactions.
For the next data set, the system named is cynomolgus monkeys. As to the kind of experiment: 6-week GLP Safety and Toxicity study of UoS12258, cynomolgus monkey. In kind it is in vivo. The note with it: 6-week GLP.
Test in data set [16]: as above
The class given is in vivo. Conditions: cynomolgus monkey, in vivo, po.

Data set [17] deals with Male Wistar rats. The note with it: p.o.; ref Ward et al., 2017; cited from earlier work.
Data set [18] relates to native neuronal AMPARs in rat cultured hippocampal neurons. Conditions: rat primary hippocampal neurons; ref Ward et al., 2017; cited from earlier work.
Data set [19] has as its system male Lister Hooded rats. Conditions: ref Ward et al., 2017, cited from earlier work.
In data set [20] the test system is rats. The note with it: p.o.; ref Ward et al., 2017; cited from earlier work.
For data set [21], the system named is rats. As to the kind of experiment: 6-week GLP Safety and Toxicity study of UoS12258, rat. The class given is in vivo.
The mark [22] stands for this setting: relative to positive control LY404187.

Each structure is given as a SMILES string. Values joined by “and” are separate entries in the source; they are usually repeats but may differ in a detail not shown here. Equal values may be shown once. Read-outs that look alike come from different tables or passages of the source.

Sequence of hGluA2i AMPAR (P42262 25-883 isoform P42262-2 limits assumed): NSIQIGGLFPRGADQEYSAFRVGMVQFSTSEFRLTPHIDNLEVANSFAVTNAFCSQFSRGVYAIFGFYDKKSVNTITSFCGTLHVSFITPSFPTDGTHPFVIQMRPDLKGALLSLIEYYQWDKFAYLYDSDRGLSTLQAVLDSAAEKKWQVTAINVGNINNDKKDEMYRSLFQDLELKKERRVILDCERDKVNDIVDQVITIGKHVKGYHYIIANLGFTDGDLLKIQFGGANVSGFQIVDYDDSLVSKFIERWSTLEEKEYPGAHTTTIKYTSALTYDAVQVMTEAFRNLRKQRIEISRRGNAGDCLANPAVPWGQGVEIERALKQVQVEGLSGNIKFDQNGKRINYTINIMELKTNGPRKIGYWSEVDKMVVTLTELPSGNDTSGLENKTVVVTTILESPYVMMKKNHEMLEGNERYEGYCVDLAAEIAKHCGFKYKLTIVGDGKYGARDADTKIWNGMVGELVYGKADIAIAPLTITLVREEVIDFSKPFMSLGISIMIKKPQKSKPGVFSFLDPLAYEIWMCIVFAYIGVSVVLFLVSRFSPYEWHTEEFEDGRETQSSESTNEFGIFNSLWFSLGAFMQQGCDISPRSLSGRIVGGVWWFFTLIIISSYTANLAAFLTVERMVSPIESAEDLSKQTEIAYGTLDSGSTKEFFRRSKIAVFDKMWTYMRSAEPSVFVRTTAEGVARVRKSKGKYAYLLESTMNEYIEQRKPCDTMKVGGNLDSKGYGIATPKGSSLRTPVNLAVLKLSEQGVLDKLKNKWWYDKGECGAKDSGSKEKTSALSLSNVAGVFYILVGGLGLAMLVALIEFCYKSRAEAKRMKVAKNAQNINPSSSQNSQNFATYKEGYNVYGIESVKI
Sequence of hGluA3i AMPAR (P42263 29-894 isoform P42263-2 limits assumed): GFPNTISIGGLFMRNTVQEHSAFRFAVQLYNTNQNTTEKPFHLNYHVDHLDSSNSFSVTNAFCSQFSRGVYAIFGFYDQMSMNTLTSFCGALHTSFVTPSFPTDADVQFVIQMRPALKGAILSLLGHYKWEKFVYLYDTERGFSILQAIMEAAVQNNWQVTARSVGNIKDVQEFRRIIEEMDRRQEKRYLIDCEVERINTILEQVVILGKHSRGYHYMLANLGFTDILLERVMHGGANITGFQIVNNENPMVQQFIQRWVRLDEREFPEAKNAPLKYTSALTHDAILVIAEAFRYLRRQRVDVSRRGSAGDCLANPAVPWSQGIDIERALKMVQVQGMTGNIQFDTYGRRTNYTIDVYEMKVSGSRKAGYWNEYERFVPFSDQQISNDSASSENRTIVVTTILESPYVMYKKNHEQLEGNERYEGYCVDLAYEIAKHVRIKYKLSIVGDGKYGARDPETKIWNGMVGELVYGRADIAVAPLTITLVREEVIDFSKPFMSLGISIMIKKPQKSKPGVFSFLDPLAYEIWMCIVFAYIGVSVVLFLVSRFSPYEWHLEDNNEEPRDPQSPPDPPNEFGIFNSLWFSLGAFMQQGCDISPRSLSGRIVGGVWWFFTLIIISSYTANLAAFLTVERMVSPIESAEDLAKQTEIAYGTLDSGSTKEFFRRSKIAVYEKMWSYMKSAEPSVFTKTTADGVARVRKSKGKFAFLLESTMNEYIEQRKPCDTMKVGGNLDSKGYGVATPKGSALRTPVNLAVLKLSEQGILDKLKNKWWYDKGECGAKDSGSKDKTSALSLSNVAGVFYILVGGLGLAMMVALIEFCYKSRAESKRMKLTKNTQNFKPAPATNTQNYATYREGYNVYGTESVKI
Sequence of hGluA4i AMPAR (P48058 21-902): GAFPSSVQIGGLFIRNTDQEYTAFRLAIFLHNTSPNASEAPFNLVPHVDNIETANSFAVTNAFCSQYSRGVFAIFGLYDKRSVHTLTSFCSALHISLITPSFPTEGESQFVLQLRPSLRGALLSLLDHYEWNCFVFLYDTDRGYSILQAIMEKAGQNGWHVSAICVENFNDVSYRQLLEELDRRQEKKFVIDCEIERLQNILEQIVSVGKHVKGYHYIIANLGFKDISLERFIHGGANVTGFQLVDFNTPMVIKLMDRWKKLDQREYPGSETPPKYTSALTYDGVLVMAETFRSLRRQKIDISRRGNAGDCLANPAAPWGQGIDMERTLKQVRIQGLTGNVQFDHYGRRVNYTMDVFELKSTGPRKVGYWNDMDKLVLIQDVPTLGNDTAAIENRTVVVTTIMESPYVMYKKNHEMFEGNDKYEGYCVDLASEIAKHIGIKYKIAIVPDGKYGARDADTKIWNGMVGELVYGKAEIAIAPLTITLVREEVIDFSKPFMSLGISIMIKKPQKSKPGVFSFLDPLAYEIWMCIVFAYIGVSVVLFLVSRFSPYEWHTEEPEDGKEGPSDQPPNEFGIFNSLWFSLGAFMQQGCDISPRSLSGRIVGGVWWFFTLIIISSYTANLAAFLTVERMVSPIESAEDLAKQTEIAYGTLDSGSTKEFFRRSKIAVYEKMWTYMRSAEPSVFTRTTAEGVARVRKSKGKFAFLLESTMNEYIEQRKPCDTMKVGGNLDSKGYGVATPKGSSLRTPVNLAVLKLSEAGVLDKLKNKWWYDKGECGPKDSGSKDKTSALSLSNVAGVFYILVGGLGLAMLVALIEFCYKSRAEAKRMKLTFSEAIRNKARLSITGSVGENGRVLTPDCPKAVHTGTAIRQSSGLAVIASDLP
Sequence of rat GluA2i AMPAR (P19491 22-883 isoform P19491-2 limits assumed): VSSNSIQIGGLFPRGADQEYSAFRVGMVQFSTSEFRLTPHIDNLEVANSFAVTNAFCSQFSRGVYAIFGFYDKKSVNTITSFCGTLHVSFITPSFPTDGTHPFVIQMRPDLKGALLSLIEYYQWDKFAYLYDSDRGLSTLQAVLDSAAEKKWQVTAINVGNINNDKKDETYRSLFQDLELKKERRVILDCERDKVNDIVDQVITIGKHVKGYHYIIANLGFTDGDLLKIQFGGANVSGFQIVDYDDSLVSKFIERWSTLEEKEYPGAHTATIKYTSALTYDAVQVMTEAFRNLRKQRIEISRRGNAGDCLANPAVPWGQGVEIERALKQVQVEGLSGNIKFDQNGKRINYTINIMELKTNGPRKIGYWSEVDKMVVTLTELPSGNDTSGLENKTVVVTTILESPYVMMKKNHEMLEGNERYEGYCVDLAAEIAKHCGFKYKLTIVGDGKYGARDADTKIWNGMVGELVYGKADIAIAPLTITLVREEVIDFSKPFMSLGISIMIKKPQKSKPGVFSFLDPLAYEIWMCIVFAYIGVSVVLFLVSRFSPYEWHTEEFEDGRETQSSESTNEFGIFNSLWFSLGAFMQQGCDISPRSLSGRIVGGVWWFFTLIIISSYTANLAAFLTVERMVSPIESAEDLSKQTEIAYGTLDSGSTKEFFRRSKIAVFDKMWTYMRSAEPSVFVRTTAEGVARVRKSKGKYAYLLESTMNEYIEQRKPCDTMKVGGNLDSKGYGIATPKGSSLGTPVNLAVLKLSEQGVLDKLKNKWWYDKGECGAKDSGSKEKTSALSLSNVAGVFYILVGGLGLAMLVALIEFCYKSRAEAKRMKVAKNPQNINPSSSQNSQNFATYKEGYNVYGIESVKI
Sequence of hGluA2 AMPARs (P42262 25-883 isoform P42262-2 limits assumed): as the sequence (P42262 25-883 isoform P42262-2 limits assumed) above
Sequence of Homomeric human GluA1 flip isoform (hGluA1i) (P42261 19-906 isoform P42261-2 limits assumed): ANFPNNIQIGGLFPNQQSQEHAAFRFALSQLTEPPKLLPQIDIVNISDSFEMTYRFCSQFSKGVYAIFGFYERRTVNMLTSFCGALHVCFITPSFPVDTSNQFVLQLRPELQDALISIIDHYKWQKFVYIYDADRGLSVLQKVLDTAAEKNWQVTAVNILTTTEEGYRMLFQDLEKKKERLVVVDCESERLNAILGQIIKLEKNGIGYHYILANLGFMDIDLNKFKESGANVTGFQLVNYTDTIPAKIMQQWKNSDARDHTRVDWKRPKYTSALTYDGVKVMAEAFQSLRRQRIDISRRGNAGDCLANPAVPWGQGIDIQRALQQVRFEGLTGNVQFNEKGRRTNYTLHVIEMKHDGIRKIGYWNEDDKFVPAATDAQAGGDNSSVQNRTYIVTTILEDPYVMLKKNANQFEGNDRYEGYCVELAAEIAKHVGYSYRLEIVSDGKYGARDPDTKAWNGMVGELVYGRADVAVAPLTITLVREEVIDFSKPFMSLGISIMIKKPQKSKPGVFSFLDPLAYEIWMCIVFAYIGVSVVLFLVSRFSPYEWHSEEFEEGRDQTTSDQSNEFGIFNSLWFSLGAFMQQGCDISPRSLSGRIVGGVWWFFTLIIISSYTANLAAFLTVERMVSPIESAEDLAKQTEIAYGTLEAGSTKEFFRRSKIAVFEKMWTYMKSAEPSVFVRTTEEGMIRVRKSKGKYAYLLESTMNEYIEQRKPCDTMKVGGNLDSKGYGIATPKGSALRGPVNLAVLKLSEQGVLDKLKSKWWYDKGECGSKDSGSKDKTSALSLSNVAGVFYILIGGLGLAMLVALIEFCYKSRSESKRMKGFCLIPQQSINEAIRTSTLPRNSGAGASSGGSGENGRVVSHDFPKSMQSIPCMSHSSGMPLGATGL

As to `O=C(c1ccc(-n2nc(C(F)(F)F)c3c2CCCC3)cc1)N1CCCC1` [MDI-222, 1-[4-(1-pyrrolidinylcarbonyl)phenyl]-3-(trifluoromethyl)-4,5,6,7-tetrahydro-1H-indazole], the convulsions / tolerability entry with dog [1] and with rat [7] was “did not produce convulsions” throughout. In the data set with Male Wistar rats [2] (p.o.), the “MED, reversal of scopolamine-induced deficit” value worked out at 10 mg/kg. Moreover, the “effect on glutamate-induced currents” value (in the data set on Human GluK2 receptors; in [10]; in [11]) was “no effects” in each case. For the same compound, the EC50 is 7.94 µM on hGluA4i AMPAR, 5 µM on hGluA2i AMPAR, 3.98 µM at rat GluA2i AMPAR and 31.6 µM at hGluA3i AMPAR. Further, the Max. % response at hGluA4i AMPAR (setting [22]) was 76 ± 1 (4) %; in data set [3], 30 ± 2 (4) %; at hGluA2i AMPAR (setting [22]), 123 ± 7% and 123 ± 7 (9) %; on rat GluA2i AMPAR (setting [22]) it was 76 ± 8 (4) %; on hGluA3i AMPAR (setting [22]), 53 ± 3 (3) %. For the same compound, in the data set with male Lister Hooded rats [4] (30 mg/kg p.o.), the brain drug concentration result is recorded as “approximately 4.7 μg/g”. For the same compound, in the data set with male Lister Hooded rats [4] (3, 10 and 30 mg/kg p.o.), the “CC50 lower than vehicle-treated rats” value was 10-15%. The “effect on seizure threshold” value in the data set on male Lister Hooded rats [4] (up to 30 mg/kg p.o.) is given as “did not significantly affect the seizure threshold”. This compound also came in with a concentration at 0.5 h in data set [5] of roughly 4700 ng/g. In addition, in the data set with anaesthetised rats, the “dentate gyrus population spike amplitude” value is 139 % of baseline. Further, in [6], the concentration at 20 min is 11600 ng/g. Also, the maximum concentration (Cmax) in data set [8] was roughly 15000 ng/mL; in data set [14] it was 13 to 17000 ng/mL. In addition, the “minimal effective dose (D2 index), acute” value in the data set on rats [9] (acute single-dose) is 0.3 mg/kg. Moreover, in the data set on rats [9] (sub-chronic (7-day) dosing), the “minimal effective dose, sub-chronic” value was found to be 0.1 mg/kg. The concentration at 30 min came out at 7 ng/mL in the data set “Novel object recognition” (mean blood level) and 9 ng/g in “Novel object recognition” (mean brain level). Also, the “systemic exposure on Day 28 relative to Day 1, fold lower” value in the data set with dog [12] (4-week study) is reported as no more than 9 fold; in the data set with rat [13] (4-week study), “up to 6 fold”. Also, the convulsions result is on record as “no convulsions observed” with dog [12] (highest dose 1,000 mg/kg, 4-week GLP) and “no convulsions observed” in the data set on rat [13] (highest dose 800 mg/kg, 4-week GLP). In the data set “Solubility”, the solubility entry is reported as “poor solubility”. Further, the “potentiation of glutamate-evoked charge transfer (area under the curve)” value on hGluA2 AMPARs (100 nM) came out at 121 ± 7%; on hGluA2 AMPARs (10 μM) it was 702 ± 40%. Moreover, the “Charge transfer, normalised to AMPA alone” value in data set [15] (1 nM) is given as 1.14 ± 0.05; in data set [15] (10 nM), 1.37 ± 0.09; in [15] (100 nM), 1.33 ± 0.12; in data set [15] (1 μM) it was 1.28 ± 0.14; in data set [15] (10 μM), 1.62 ± 0.15. Further, the “Deactivation, normalised to AMPA alone” value in data set [15] (1 nM) was determined as 1.06 ± 0.04; in data set [15] (10 nM), 1.19 ± 0.15; in data set [15] (100 nM), 1.29 ± 0.17; in data set [15] (1 μM), 1.33 ± 0.17; in [15] (10 μM), 2.79 ± 0.43. For the same compound, the “Desensitisation, normalised to AMPA alone” value is recorded as 0.77 ± 0.10 in data set [15] (1 nM); 0.81 ± 0.05 in [15] (10 nM); 0.76 ± 0.03 in data set [15] (100 nM); 0.72 ± 0.04 in data set [15] (1 μM); 0.25 ± 0.08 in data set [15] (10 μM). Further, in data set [15] (10 μM), the “increase in charge transfer (maximal potentiation)” value was 62%. Moreover, the “minimum effective concentration, charge transfer” value in data set [15] (AMPA 30 μM) was found to be 1 nM. Also, in data set [15] (AMPA 30 μM), the “minimum effective concentration, desensitisation” value turned out to be 10 nM. Besides, in data set [15] (no agonist), the “inward current when applied in the absence of AMPA” value is given as “did not invoke an inward current”. Further, the “pregnane X receptor” value with pregnane X receptor is on record as “activation”.
Turning to `CC(C)S(=O)(=O)N[C@H]1Cc2ccc(-c3ccc(F)nc3)cc2C1` [UoS12258, N-[(2S)-5-(6-fluoro-3-pyridinyl)-2,3-dihydro-1H-inden-2-yl]-2-propanesulfonamide], the “dose at which convulsions were observed” value in the data set with cynomolgus monkeys is listed as 4 mg/kg. The same compound yielded an NOAEL at 6 weeks in data set [16] of 2.5 mg/kg. Also, the “MED, reversal of scopolamine-induced deficit” value in the data set with Male Wistar rats [17] is listed as 3 mg/kg. Moreover, the “maximal potentiation in the charge transfer” value in data set [18] is 310%. Moreover, in the data set on male Lister Hooded rats [19] (100 mg/kg p.o.), the brain exposure result was “around 5.0 μg/g” and the “proconvulsant effect in MEST” value is given as “comparable to that of the positive control picrotoxin”. Also, the “proconvulsant dose in MEST” value in the data set on male Lister Hooded rats [19] (p.o.) was 10 mg/kg. Also, in the data set with rats [20], the “MED, NOR following sub-chronic dosing” value was 0.01 mg/kg and the “MED, acute-dosing NOR” value is 0.3 mg/kg. The “dose at which convulsions were observed” value with rats [21] stood at 10 mg/kg.
Turning to `CN1[C@@H]2C[C@@H](OC(=O)[C@H](CO)c3ccccc3)C[C@H]1[C@@H]1O[C@@H]12` [scopolamine, reference compound], the step-through latency with Male Wistar rats [2] (scopolamine 1 mg/kg i.p., vehicle 457 ± 83 s) was 157 ± 46 s.
